For 6 molecules, half-life, Activity and IC50 results are on record in ChEMBL document CHEMBL1151903, “Unique behavior of 2,6-bis(bromomethyl)naphthalene as a highly active organic DNA crosslinking molecule” (Bioorg Med Chem, 2009).

Each structure is given as a SMILES string. Calls of active or inactive are those of the source.

A short description of series [1]: Stability in aqueous solution assessed as half life. The series is classed as physicochemical. A digest of the protocol:
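Compound at final 10 µM in 0.01 M sodium phosphate buffer pH 7.4/MeCN (4:1). Decomposition followed by reversed-phase RP-18 HPLC with UV detection, eluting with MeCN–H2O or MeOH–H2O; half-life taken from the decomposition rate.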

The subject of series [2] is Salmonella enterica subsp. enterica. In words: Mutagenic activity in Salmonella typhimurium TA100 assessed as crosslinking-associated increase in number of revertants after 2 days by Ames test. The series is classed as toxicity, organism-based. Conditions: salmonella enterica subsp. enterica serovar typhimurium, 48 h.
Series [3] shares this test system. Put plainly: Mutagenic activity in Salmonella typhimurium TA92 assessed as crosslinking-associated increase in number of revertants after 2 days by Ames test. The format is toxicity, organism-based. Conditions: salmonella enterica subsp. enterica serovar typhimurium, 48 h. A digest of the protocol: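 TA92 grown 15.5 h at 37 °C in nutrient broth/NaCl. Culture (0.1 mL) mixed with DMSO-diluted compound (50 µL) in 0.1 M sodium phosphate pH 7.4 and preincubated 20 min at 37 °C. Mixed into 0.6% soft agar and overlaid on minimal agar. Revertant colonies counted manually after 2 days at 37 °C; mean of six plates.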

In series [4] the test system is Nucleic Acid. In words: Induction of […] DNA interstrand crosslinking activity at 10 uM after 6 hrs by agarose gel electrophoresis. The series is classed as nucleic-acid assay. In short, it runs like this: (§1)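 Linearized pBluescript plasmid DNA (460 ng) exposed to compound in DMSO at 37 °C for 6 h. DNA recovered by EtOH precipitation and lyophilized, then taken up in 1 mM EDTA in 30% aqueous DMSO. Heat-denatured at 95 °C for 5 min and ice-quenched. Run on 1% agarose gel and stained with ethidium bromide.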

Series [5] relates to Nucleic Acid. Put plainly: Induction of […] DNA interstrand crosslinking activity at 1 uM after 6 hrs by agarose gel electrophoresis. The format is nucleic-acid assay. In short, it runs like this:
as §1

A further series has as its system CCRF-HSB-2. Put plainly: Antiproliferative activity against human CCRF-HSB2 cells after 24 hrs by trypan blue exclusion assay. The format is functional, cell-based. Conditions: CCRF-HSB-2, 24 h. A digest of the protocol: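 CCRF-HSB-2 cells in RPMI1640 with 10% fetal calf serum, 37 °C, 5% CO2, seeded at 3 × 10^5 cell/mL in 3 mL per well. Pre-incubated 24 h, then given compound as DMSO solution (3 µL per well) for 24 h. Trypan blue-excluding cells counted.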

Series [6] relates to Nucleic Acid. Put plainly: Induction of […] DNA interstrand crosslinking activity at > 100 uM after 6 hrs by agarose gel electrophoresis. The format is nucleic-acid assay. A digest of the protocol:
as §1

With `BrCc1ccc2nc(CBr)ccc2c1`, the half-life (as a rule, the time needed for the level to fall by half in the phase considered) in series [1] is 12.8 h.

Turning to `BrCc1ccc(CBr)c2ccccc12`, the result in series [2] and in series [3] was Active. Also, in series [1], the half-life was 0.567 h. The outcome with Nucleic Acid [4] and in the series with Nucleic Acid [5] was Active.

Regarding `BrCc1ccc(CBr)c2ncccc12`, the half-life in series [1] was determined as 10.5 h.

Regarding `ClCc1ccc(CCl)c2ccccc12`, in series [1], the half-life turned out to be 5.5 h.

For the molecule `ClCc1ccc2cc(CCl)ccc2c1`, in series [1], the half-life is 0.95 h.

With `BrCc1ccc2cc(CBr)ccc2c1`, the result in series [2] and in series [3] was Active. In addition, in the series on CCRF-HSB-2, 4 µM corresponded to half-maximal inhibition (IC50). In the series with Nucleic Acid [6], the outcome was inactive. Besides, the half-life in series [1] is below 0.167 h.
